Experimental data published in ChEMBL document CHEMBL4477161, “Facile Synthesis of Natural Alkoxynaphthalene Analogues from Plant Alkoxybenzenes” (J Nat Prod, 2016).
Active and inactive are the calls of the source.

Legend:
Type in all cases: functional, organism-based
[1] = system: Paracentrotus lividus; assay: In vivo antiproliferative activity in sea urchin embryos assessed as cleavage alteration at 4 uM measured after 2.5 to 5.5 hrs post fertilization
Outline: (§1)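 Fertilized sea urchin eggs, cultured at room temperature in filtered seawater with paddle agitation (60 rpm), were exposed as a monolayer (up to 2000 embryos/mL) 8−20 min after fertilization to 2-fold serial dilutions. Compounds came from 10 mM DMSO stocks diluted 10-fold in 96% EtOH, with final DMSO ≤0.05% and EtOH ≤1%. Cleavage alteration was scored microscopically at 2.5−5.5 h post-fertilization. The threshold concentration is the lowest dose giving 100% alteration.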

[2] = system: Paracentrotus lividus; assay: In vivo antiproliferative activity in sea urchin embryos assessed as cleavage alteration at 1 uM measured after 2.5 to 5.5 hrs post fertilization; outline: as §1
[3] = system: Paracentrotus lividus; assay: In vivo antiproliferative activity in sea urchin embryos assessed as cleavage alteration at 2 uM measured after 2.5 to 5.5 hrs post fertilization; outline: as §1
[4] = system: Paracentrotus lividus; assay: In vivo antiproliferative activity in sea urchin embryos assessed as cleavage alteration up to 4 uM measured after 2.5 to 5.5 hrs post fertilization; outline: as §1

For `COc1ccc(-c2cccc3c(OC)c(OC)c4c(c23)OCO4)cc1`, the Activity [1] was “Active”, the Activity [2] was “Active” and the Activity [3] was “Active”.

`COc1ccc(-c2cccc3c(OC)c(OC)c(OC)c(OC)c23)cc1` was tested, and the Activity [4] was “inactive”.

In the case of `COc1ccc(-c2cccc3cc(OC)c4c(c23)OCO4)cc1`, the Activity [4] is reported as “inactive”.

With `COc1ccc(-c2cccc3c(OC)c4c(c(OC)c23)OCO4)cc1` the Activity [4] was “inactive”.

`COc1ccc(C(O)CC(O)Cc2cc(OC)c3c(c2OC)OCO3)cc1` (stereo not given) was tested, and the Activity [3] was “Active”.

With `COc1ccc(C(N)CC(O)Cc2cc(OC)c3c(c2OC)OCO3)cc1` (stereo not given) the Activity [4] was “inactive”.

For `COc1ccc(C2CC(O)Cc3c(OC)c4c(c(OC)c32)OCO4)cc1` (stereo not given), the Activity [4] was “inactive”.

With `COc1ccc(-c2cccc3cc4c(cc23)OCO4)cc1` the Activity [4] was “inactive”.

For `COc1ccc(C(=O)CC(O)Cc2cc(OC)c3c(c2)OCO3)cc1` (stereo not given), the Activity [4] was “inactive”.

In the case of `COc1cc(-c2cccc3cc4c(cc23)OCO4)cc(OC)c1OC`, the Activity [1] is reported as “Active” and the Activity [3] is reported as “Active”.

For `COc1ccc(-c2cccc3cc4c(c(OC)c23)OCO4)cc1`, the Activity [1] was “Active”.

With `COc1ccc(C(=O)CC(O)Cc2ccc3c(c2)OCO3)cc1` (stereo not given) the Activity [4] was “inactive”.
